Test results as given in ChEMBL document CHEMBL1152489, “Synthesis and biological evaluation of a novel series of 1,5-benzothiazepine derivatives as potential antimicrobial agents” (2009).
The source made the active and inactive calls. The rule behind the calls is not given here.

Columns and labels:
Staphylococcus aureus [1] = experiment: Antibacterial activity against Staphylococcus aureus ATCC 25923 at 50 ug/disk after 24 hrs by disk diffusion method; type: functional; details: for zone of inhibition at 50 µg/disc: ATCC 25923, 24 h, read-out: IZ
Summary of the method: (§1)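 Disk diffusion on media seeded with the organism. Sterile paper discs (6 mm) carried test compound dissolved in DMSO at 12.5, 50, 100 or 200 µg/disc. DMSO-only discs served as controls. Plates were incubated 24 h at 37 °C. The read-out is the growth-inhibition zone diameter in mm, averaged over three trials (±1 mm).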

Escherichia coli [2] = experiment: Antibacterial activity against Escherichia coli ATCC 44752 at 50 ug/disk after 24 hrs by disk diffusion method; type: functional, organism-based; summary of the method: as §1
Staphylococcus aureus [3] = experiment: Antibacterial activity against Staphylococcus aureus ATCC 25923 at <12.5 ug/disk after 24 hrs by disk diffusion method; type: functional, organism-based; summary of the method: as §1
[4] = test system: Staphylococcus epidermidis; experiment: Antibacterial activity against Staphylococcus epidermidis ATCC 26069 after 24 hrs by disk diffusion method; type: functional, organism-based; summary of the method: as §1
Staphylococcus aureus [5] = experiment: Antibacterial activity against Staphylococcus aureus ATCC 25923 at 100 ug/disk after 24 hrs by disk diffusion method; type: functional; details: for zone of inhibition at 100 µg/disc: ATCC 25923, 24 h, read-out: IZ; summary of the method: as §1
Staphylococcus aureus [6] = experiment: Antibacterial activity against Staphylococcus aureus ATCC 25923 after 24 hrs by disk diffusion method; type: functional, organism-based; summary of the method: as §1
[7] = test system: Staphylococcus epidermidis; experiment: Antibacterial activity against Staphylococcus epidermidis ATCC 26069 at 100 ug/disk after 24 hrs by disk diffusion method; type: functional; details: for zone of inhibition at 100 µg/disc: ATCC 26069, 24 h, read-out: IZ; summary of the method: as §1
Escherichia coli [8] = experiment: Antibacterial activity against Escherichia coli ATCC 44752 at 100 ug/disk after 24 hrs by disk diffusion method; type: functional, organism-based; summary of the method: as §1
Candida albicans [9] = experiment: Antifungal activity against Candida albicans ATCC 10231 after 24 hrs by disk diffusion method; type: functional, organism-based; summary of the method: as §1
[10] = test system: Staphylococcus epidermidis; experiment: Antibacterial activity against Staphylococcus epidermidis ATCC 26069 at <12.5 ug/disk after 24 hrs by disk diffusion method; type: functional, organism-based; summary of the method: as §1
Candida albicans [11] = experiment: Antifungal activity against Candida albicans ATCC 10231 at <12.5 ug/disk after 24 hrs by disk diffusion method; type: functional, organism-based; summary of the method: as §1
[12] = test system: Staphylococcus epidermidis; experiment: Antibacterial activity against Staphylococcus epidermidis ATCC 26069 at 200 ug/disk after 24 hrs by disk diffusion method; type: functional; details: for zone of inhibition at 200 µg/disc: ATCC 26069, 24 h, read-out: IZ; summary of the method: as §1
[13] = test system: Staphylococcus epidermidis; experiment: Antibacterial activity against Staphylococcus epidermidis ATCC 26069 at 50 ug/disk after 24 hrs by disk diffusion method; type: functional; details: for zone of inhibition at 50 µg/disc: ATCC 26069, 24 h, read-out: IZ; summary of the method: as §1
Candida albicans [14] = experiment: Antifungal activity against Candida albicans ATCC 10231 at 200 ug/disk after 24 hrs by disk diffusion method; type: functional; details: for zone of inhibition at 200 µg/disc: ATCC 10231, 24 h, read-out: IZ; summary of the method: as §1
Candida albicans [15] = experiment: Antifungal activity against Candida albicans ATCC 10231 at 100 ug/disk after 24 hrs by disk diffusion method; type: functional; details: for zone of inhibition at 100 µg/disc: ATCC 10231, 24 h, read-out: IZ; summary of the method: as §1
Escherichia coli [16] = experiment: Antibacterial activity against Escherichia coli ATCC 44752 at 200 ug/disk after 24 hrs by disk diffusion method; type: functional, organism-based; summary of the method: as §1
Staphylococcus aureus [17] = experiment: Antibacterial activity against Staphylococcus aureus ATCC 25923 at 200 ug/disk after 24 hrs by disk diffusion method; type: functional; details: for zone of inhibition at 200 µg/disc: ATCC 25923, 24 h, read-out: IZ; summary of the method: as §1
Candida albicans [18] = experiment: Antifungal activity against Candida albicans ATCC 10231 at 50 ug/disk after 24 hrs by disk diffusion method; type: functional; details: for zone of inhibition at 50 µg/disc: ATCC 10231, 24 h, read-out: IZ; summary of the method: as §1
Candida albicans [19] = experiment: Antifungal activity against Candida albicans ATCC 10231 at 25 ug/disk after 24 hrs by disk diffusion method; type: functional; details: ATCC 10231, 24 h, read-out: IZ
Summary of the method: (§2)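 Disc diffusion: sterile 6 mm paper discs impregnated with compound dissolved in DMSO, placed on the surface of medium inoculated with the microorganism; DMSO-only discs served as controls. Plates were incubated at 37 °C for 24 h. Growth-inhibition zone diameter (mm) was read and averaged over three trials.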

Escherichia coli [20] = experiment: Antibacterial activity against Escherichia coli ATCC 44752 at 30 ug/disk after 24 hrs by disk diffusion method; type: functional; details: ATCC 44752, 24 h, read-out: IZ; summary of the method: as §2
[21] = test system: Staphylococcus epidermidis; experiment: Antibacterial activity against Staphylococcus epidermidis ATCC 26069 at 30 ug/disk after 24 hrs by disk diffusion method; type: functional; details: ATCC 26069, 24 h, read-out: IZ; summary of the method: as §2
Staphylococcus aureus [22] = experiment: Antibacterial activity against Staphylococcus aureus ATCC 25923 at 30 ug/disk after 24 hrs by disk diffusion method; type: functional; details: ATCC 25923, 24 h, read-out: IZ; summary of the method: as §2

Compound | zone of inhibition at 50 µg/disc (Staphylococcus aureus [1]) | inhibition zone (IZ) (Escherichia coli [2]) | zone of inhibition at 100 µg/disc (Staphylococcus aureus [5]) | zone of inhibition at 100 µg/disc [7] | inhibition zone (IZ) (Escherichia coli [8]) | zone of inhibition at 200 µg/disc [12] | zone of inhibition at 50 µg/disc [13] | zone of inhibition at 200 µg/disc (Candida albicans [14]) | zone of inhibition at 100 µg/disc (Candida albicans [15]) | inhibition zone (IZ) (Escherichia coli [16]) | zone of inhibition at 200 µg/disc (Staphylococcus aureus [17]) | zone of inhibition at 50 µg/disc (Candida albicans [18]) | inhibition zone (IZ) (Candida albicans [18]) | other results
CC(=O)C1=C(C)Nc2ccccc2SC1c1ccc(Cl)cc1 (stereo unspecified) | 12 mm | inactive | 14 mm | 17 mm | inactive | 19 mm | 17 mm | 24 mm | 21 mm | inactive | 15 mm | 18 mm | – | Activity (Staphylococcus aureus [3]): inactive; Activity [4]: Dose-dependent effect; Activity (Staphylococcus aureus [6]): Dose-dependent effect; Activity (Candida albicans [9]): Dose-dependent effect; Activity [10]: inactive; Activity (Candida albicans [11]): inactive
CCOC(=O)C1C(C)=Nc2ccccc2SC1c1ccc(O)cc1 (stereo unspecified) | 7 mm | inactive | 15 mm | 16 mm | inactive | 20 mm | 10 mm | 30 mm | 24 mm | inactive | 18 mm | 14 mm | – | Activity (Staphylococcus aureus [3]): inactive; Activity [4]: Dose-dependent effect; Activity (Staphylococcus aureus [6]): Dose-dependent effect; Activity (Candida albicans [9]): Dose-dependent effect; Activity [10]: inactive; Activity (Candida albicans [11]): inactive
CCOC(=O)C1=C(C)Nc2ccccc2SC1c1ccc(F)cc1 (stereo unspecified) | – | inactive | – | – | inactive | – | – | – | – | inactive | – | – | inactive | inhibition zone (IZ) (Staphylococcus aureus [1]): inactive; inhibition zone (IZ) (Staphylococcus aureus [5]): inactive; inhibition zone (IZ) [7]: inactive; inhibition zone (IZ) [12]: inactive; inhibition zone (IZ) [13]: inactive; inhibition zone (IZ) (Candida albicans [14]): inactive; inhibition zone (IZ) (Candida albicans [15]): inactive; inhibition zone (IZ) (Staphylococcus aureus [17]): inactive
CC(=O)C1=C(C)Nc2cc(Cl)ccc2SC1c1ccc([N+](=O)[O-])cc1 (stereo unspecified) | 7 mm | inactive | 7 mm | 11 mm | inactive | 11 mm | 10 mm | 14 mm | 11 mm | inactive | 11 mm | 9 mm | – | –
CC(=O)C1=C(C)Nc2ccccc2SC1c1ccccc1[N+](=O)[O-] (stereo unspecified) | 8 mm | inactive | 11 mm | 9 mm | inactive | 10 mm | 7 mm | 16 mm | 13 mm | inactive | 12 mm | 11 mm | – | –
CC(=O)C1=C(C)Nc2cc(Cl)ccc2SC1c1ccccc1Cl (stereo unspecified) | 7 mm | inactive | 8 mm | 7 mm | inactive | 10 mm | 7 mm | 15 mm | 12 mm | inactive | 11 mm | 10 mm | – | –
OC(Cn1cncn1)(Cn1cncn1)c1ccc(F)cc1F [FLUCONAZOLE] | – | – | – | – | – | – | – | – | – | – | – | – | – | zone of inhibition at 25 µg/disc (Candida albicans [19]): 23 mm
CC(=O)C1=C(C)Nc2cc(Cl)ccc2SC1c1ccccc1[N+](=O)[O-] (stereo unspecified) | 7 mm | inactive | 7 mm | 8 mm | inactive | 8 mm | 7 mm | – | – | inactive | 8 mm | – | inactive | inhibition zone (IZ) (Candida albicans [14]): inactive; inhibition zone (IZ) (Candida albicans [15]): inactive
CC(=O)C1=C(C)Nc2cc(Cl)ccc2SC1c1ccc(Cl)cc1 (stereo unspecified) | 7 mm | inactive | 7.5 mm | 7.5 mm | inactive | 10 mm | 7 mm | 13 mm | 11 mm | inactive | 10 mm | 10 mm | – | –
CN[C@H](CC(C)C)C(=O)N[C@H]1C(=O)N[C@@H](CC(N)=O)C(=O)N[C@H]2C(=O)N[C@H]3C(=O)N[C@H](C(=O)N[C@H](C(=O)O)c4cc(O)cc(O)c4-c4cc3ccc4O)[C@H](O)c3ccc(c(Cl)c3)Oc3cc2cc(c3O[C@@H]2O[C@H](CO)[C@@H](O)[C@H](O)[C@H]2O[C@H]2C[C@](C)(N)[C@H](O)[C@H](C)O2)Oc2ccc(cc2Cl)[C@H]1O [VANCOMYCIN] | – | – | – | – | – | – | – | – | – | – | – | – | – | zone of inhibition at 30 µg/disc (Escherichia coli [20]): 8 mm; zone of inhibition at 30 µg/disc [21]: 18 mm; zone of inhibition at 30 µg/disc (Staphylococcus aureus [22]): 18 mm
CCOC(=O)C1=C(C)Nc2ccccc2SC1c1ccc([N+](=O)[O-])cc1 (stereo unspecified) | – | inactive | 6.5 mm | – | inactive | – | – | 7 mm | 6.5 mm | inactive | 7 mm | – | inactive | inhibition zone (IZ) (Staphylococcus aureus [1]): inactive; inhibition zone (IZ) [7]: inactive; inhibition zone (IZ) [12]: inactive; inhibition zone (IZ) [13]: inactive
CCOC(=O)C1=C(C)Nc2ccccc2SC1c1ccccc1Cl (stereo unspecified) | – | inactive | – | – | inactive | – | – | – | – | inactive | – | – | inactive | inhibition zone (IZ) (Staphylococcus aureus [1]): inactive; inhibition zone (IZ) (Staphylococcus aureus [5]): inactive; inhibition zone (IZ) [7]: inactive; inhibition zone (IZ) [12]: inactive; inhibition zone (IZ) [13]: inactive; inhibition zone (IZ) (Candida albicans [14]): inactive; inhibition zone (IZ) (Candida albicans [15]): inactive; inhibition zone (IZ) (Staphylococcus aureus [17]): inactive
